Screening data (PubChem)
Only a selection was taken, and hits are over-represented in it overall.
CHOP UPR activ: activators of apoptotic CHOP UPR arm, primary screen, cell-based, CHO-CHOP luciferase reporter, luminescence, uHTS. UPR activation; percent of tunicamycin response over DMSO baseline. hit rate 0.34% among 330,000. AID 449763, 2010. activation, % at 10 µM;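 active = at 10 µM dose, activation of 40% or more, normalized to positive control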
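measured by = luciferase luminescence | assay system = CHO-CHOP cells, stable luciferase reporter of PERK-eIF2a-CHOP signalling | amount = 500 reporter cells seeded per well | timing = 6 h compound exposure at 37 °C after overnight seeding | controls = positive tunicamycin 10 µg/mL, negative DMSO alone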
Jurkat NFkB inh: inhibitors of induced NF-kB luciferase reporter, primary screen, TCR NF-kB activation inhibitor project, cell-based, luminescence, uHTS; hit rate 0.53% among 330,000; Jurkat, PMA/ionomycin-induced NF-kB luciferase reporter; inhibition, % at 4 µM; in the data active = inhibition above about 50%
697 NFkB inh: inhibitors of PMA/ionomycin-induced NF-kB reporter, 697 cells, primary screen, B-cell NF-kB inhibitor project, cell-based, luminescence, uHTS. 697 B-cell NF-kB luciferase reporter, 16 h. inhibition, % at 4 µM. hit rate 0.33% among 330,000. AID 435022, 2010; in the data active = inhibition above about 35%
CHOP inh: inhibitors of CHOP promoter induction, primary screen, cell-based, unfolded protein response, luciferase reporter | CHO-K1 CHOP-promoter luciferase, tunicamycin-induced, 15-18 h | hit rate 3.8% among 220,000 | inhibition, % at 10 µM;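 active = compounds that reduced the stress-induced luciferase reporter signal by more than about 70% of percent inhibition, limit read from the data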
XBP1 UPR activ: activators of adaptive XBP1 UPR arm, primary screen, cell-based, CHO-XBP1 luciferase reporter, luminescence, uHTS | IRE1-XBP1 UPR activation; percent of tunicamycin response, DMSO as zero | activation, % at 20 µM | hit rate 0.33% among 330,000 | AID 463104, 2010;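 active = versus positive control, 20 µM dose yields 30% or more activation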
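Material: CHO-XBP1 cells stably carrying IRE1-XBP1-driven luciferase reporter / Amount: 1000 cells per well / Compound: 20 µM, 1% DMSO / Times: 6 h treatment, 37 °C / Detection: luciferase luminescence / Measure: % activation of reporter signal versus tunicamycin and DMSO controls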
CHOP inh conf: retest of CHOP induction inhibitors, confirmation, cell-based. AID 504437, 2011. inhibition, % at 10 µM. shares compounds with CHOP inh. hit rate 45% among 2,100. CHO-CHOP promoter luciferase reporter, tunicamycin-induced, luminescence;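 active = mean of three repeat readings of reporter signal inhibition above a set limit, cut at about 70% in these data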
Numbers stand for hits; . = inactive; / = not tested or not shown.

SMILES | CHOP UPR activ | Jurkat NFkB inh | 697 NFkB inh | CHOP inh | XBP1 UPR activ | CHOP inh conf
COc1ccc(/C=N/NC(=O)c2nc(Cl)c(Cl)c(N)c2Cl)cc1COc1ccc(F)cc1F | . | . | . | 100 | . | .
CNC(=O)c1nnsc1S(=O)c1ccc(Cl)cc1 (configuration not stated) | . | . | . | 107 | . | .
CNc1ccc(Br)cc(C(=O)/C=C/c2ccc(Cl)cc2Cl)c1=O | . | . | . | 103 | . | .
O=c1c(Cl)c(Cl)cnn1Cc1nnc(-c2ccccc2Br)o1 | . | . | . | 104 | . | 122
Cc1nc(N2CCN(c3ccccc3)CC2)[nH]c(=O)c1Cc1cccc2ccccc12 | . | . | . | 97 | . | .
CCOC(=O)CSc1nnc(-c2ccccc2)o1 | . | . | . | . | . | /
Cc1cccc2c1N(CCOc1ccc(C(C)(C)C)cc1)C(=O)C2=O | . | . | . | 100 | . | .
C(=N\Nc1ncnc2sc3c(c12)CCC3)/c1cccs1 | . | . | . | 102 | . | 73
Cc1cccc(NC2=C/C(=N/S(=O)(=O)c3cccs3)c3ccccc3C2=O)c1 | / | / | / | 106 | / | 114
Cc1ccc(NC(=O)Cn2nnc(C(=O)Nc3ccc(C)c(C)c3)c2N)cc1 | . | . | . | 96.9 | . | .
CCNc1nc(NCC)n2c(SCC(=O)Nc3ccc(C)c(C)c3)nnc2n1 | . | . | . | / | . | /
NC(=S)n1[nH]c(-c2ccc([N+](=O)[O-])cc2)c(N=Nc2ccc(O)cc2)c1=O | . | . | . | 107 | . | .
FC(F)(F)c1cc(Nc2ccccc2)nc(-c2ccccn2)n1 | . | . | . | / | . | /
CCC(C)(C)NC(=O)C(c1cccn1C)N(Cc1ccc(OC)cc1)C(=O)Cn1nnc2ccccc21 (configuration not stated) | . | . | . | 103 | . | .
CC(C)Cn1c(N)c(C(=O)COC(=O)C2CCCCC2)c(=O)n(C)c1=O | . | . | . | 100 | . | 78
c1csc(C2Nc3cccc4cccc(c34)N2)c1 | . | . | . | 97 | . | .
O=C(Nc1ccc2oc(=O)ccc2c1)c1ccc(-c2cccc(Cl)c2)o1 | . | . | . | 100.5 | . | .
CCCN(CC(=O)Nc1ccccc1C)C(=O)c1ccc(N2CCCCC2)c([N+](=O)[O-])c1 | . | . | . | / | . | /
CNC(=O)COC(=O)c1ccccc1C(=O)c1ccc(Cl)c([N+](=O)[O-])c1 | / | / | / | 97.2 | / | .
COc1ccc(NC(=O)C2CC(=O)N(CCc3ccc(Cl)cc3)C2)cc1 (configuration not stated) | . | . | . | / | . | /
Cc1ccc(-c2nnn(CC(=O)NC(=O)NC3CCCCC3)n2)cc1 | . | . | . | / | . | /
CCOc1cccc(CN2CCN(c3cccc(C(F)(F)F)c3)CC2)c1O | . | . | . | 100.2 | . | 78.7
Cc1ccc(NC(=O)/C(=C\c2ccc([N+](=O)[O-])cc2)NC(=O)c2ccccc2)cc1 | . | . | . | 98 | . | .
O=C(O)c1ccccc1NSc1ccccc1[N+](=O)[O-] | . | . | . | . | . | /
O=S(=O)(Nc1ccccc1)c1ccc(Oc2ncc(C(F)(F)F)cc2Cl)cc1 | . | . | . | 109 | . | 115
SMILES | CHOP UPR activ | Jurkat NFkB inh | 697 NFkB inh | CHOP inh | XBP1 UPR activ | CHOP inh conf
Cc1cc(=O)oc2cc(OCC(=O)NCCCN3CCOCC3)ccc12 | . | . | . | 99.8 | . | .
COc1ccc(OCC(O)CN2CCC(CN3C(=O)c4cccc5cccc(c45)C3=O)CC2)cc1 (configuration not stated) | . | . | . | / | . | /
COc1ccc(OC)c(/C(O)=C/C(=O)C(=O)Nc2cc(C)cc(C)c2)c1 | . | . | . | 105.5 | . | .
O=C1C(C2=NC(c3ccccn3)C3C(=O)N(c4ccc(Cl)cc4Cl)C(=O)C23)=C(O)c2ccccc21 (configuration not stated) | . | . | . | 105 | . | 118
CN(C)c1ccc(-c2nn3c(-c4ccc(Cl)cc4)nnc3s2)cc1 | / | / | / | . | / | /
O=C1NCCn2ccc(=O)cc21 | . | . | . | . | . | /
COc1cccc(NC(=O)CN(C)C(=O)c2c(-c3ccccc3)noc2C)c1 | . | . | . | / | . | /
Cc1ccc(NC(=O)CCC(=O)NNC(=O)c2ccccc2)c(C)c1 | . | . | . | . | . | /
N=c1c2c(n(Cc3ccccc3)c3c1CCC3)CCC2 | . | . | . | / | . | /
CCc1ccc(NC(=O)CS(=O)CC(=O)Nc2ccc(N3CCOCC3)cc2)cc1 (configuration not stated) | . | . | . | / | . | /
CC1=CC(C)(C)n2c(O)c(N=N)c3c(C)c(C)cc1c32 | . | . | . | 97.6 | . | .
Cn1nnnc1SCC(=O)Nc1ncc(C(F)(F)F)cc1Cl | . | . | . | / | . | /
Cc1cc(NC(=O)CNCC(c2ccccc2)N(C)C)c([N+](=O)[O-])cc1C (configuration not stated) | . | . | . | / | . | /
COc1ccc(N2CCN(C(=O)c3ccc(CS(=O)c4cccc(C)c4)o3)CC2)cc1 (configuration not stated) | . | . | . | / | . | /
CC(C)C(NS(=O)(=O)c1ccccc1)C(=O)N1CCCC1 (configuration not stated) | . | . | . | / | . | /
CCOC(=O)C1=C(O)/C(=C\c2ccc(CNC(=O)C(=O)Nc3ccc(C)c(C)c3)o2)N=C1C | / | / | / | 108.9 | / | .
Cc1cccc(N2CCc3c2nc2ccc(Br)cc2c3N)c1 | . | . | . | . | . | /
O=C(NCc1ccccc1)c1c(O)c2ccccc2[nH]c1=O | . | . | . | / | . | /
Cc1sc(-c2ccncc2)nc1OC(=O)c1cc(Cl)cc(Cl)c1 | . | . | . | 104.2 | . | .
CC(C)(C)OC(=O)C[C@H]1C/C=C\C[C@@H](CC(=O)N[C@@H](CO)Cc2ccccc2)C(=O)NC[C@@H](c2ccccc2)OC1=O | . | . | . | / | . | /
NC(=O)CC(NC(=O)Cc1ccc(Br)cc1)c1ccc(NCc2cc(F)ccc2F)c([N+](=O)[O-])c1 (configuration not stated) | . | . | . | 97 | . | .
C#CCOCCOCCOCCNc1nc(N2CCN(C(=O)C([C@@H](C)CC)n3cc(C(N)COC(=O)C(F)(F)F)nn3)CC2)nc(N2CCN(C(=O)[C@H](CCC(=O)O)n3cc(C(N)CC(C)C)nn3)CC2)n1 (some centres not stated) | . | . | . | / | . | /
O=C(NCCCN1CCOCC1)c1ccc(NS(=O)(=O)c2ccccc2)cc1 | . | . | . | / | . | /
Nc1nc(COC(=O)C2CC(=O)N(CCc3ccccc3)C2)nc(Nc2ccccc2)n1 (configuration not stated) | . | . | . | / | . | /
Cc1cc(NC(=O)CSc2nc3ccccc3c(=O)n2Cc2ccccc2)no1 | . | . | . | . | . | /
